# Data as given in paper PMC7105043 (Journal of the Chinese Medical Association, 2017).
# Key:
# XTT cytotoxicity assay = type: cell-based, human; conditions: dog, MDCK cells
# How it was run: (§1)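 Test compound serially diluted in complete MEM (10% heat-inactivated FBS) and added to A549 cells seeded at 1 × 10^4 cells/well and pre-incubated 24 h. Cells exposed 3 days at 35 °C, 5% CO2, then XTT reagent for 4 h. Absorbance read at 450 nm, reference 620 nm. Viability relative to untreated control (100%). Triplicate wells, at least three independent runs.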
# A549 cells = assay: XTT cytotoxicity assay; type: cell-based, human; conditions: XTT, 3 days; method says A549 cells, Table 1 says MDCK cells
# How it was run: as §1
# [1] = system: pandemic influenza A (H1N1) virus (A/California/07/2009); assay: microbe, parasite or virus in culture; type: cell-based
# [2] = system: pandemic influenza A (H1N1) virus; type: cell-based
# [3] = system: pandemic influenza A (H1N1) virus; type: cell-based; remark: listed apart in the source
# [4] = system: pandemic influenza A (H1N1) virus; type: cell-based; remark: listed apart in the source
# [5] = system: H1N1 A/Puerto Rico/8/34-NS116-GFP; conditions: ref 25 (Theisen et al); cited from earlier work
# [6] = ref 25 (Theisen et al); cited from earlier work
SMILES,CC50 at 3 days (XTT cytotoxicity assay) [mg/L],protective effect against virus infection (cell viability) [2],inhibition of viral RNA synthesis (qRT-PCR) [3],green fluorescence (viral glycoprotein foci) [4],further results
"C[C@@H]1O[C@@H](OC[C@H]2O[C@@H](Oc3c(-c4ccc(O)c(O)c4)oc4cc(O)cc(O)c4c3=O)[C@H](O)[C@@H](O)[C@@H]2O)[C@H](O)[C@H](O)[C@H]1O [rutintrihydrate, rutin trihydrate]",> 100,,,,
O.Oc1cc(O)c2c(c1)O[C@H](c1ccc(O)c(O)c1)[C@@H](O)C2 [catechin],,protective effects,significant inhibition,decreased in a dose-dependent manner,"XTT cytoxicity (CC50) (A549 cells): >100 mg/L; Plaque inhibition (EC50) [1]: 18.4 ± 0.7 mg/L; reduction of viral production (plaque assay) ([1]; 25 μg/mL): approximately 50%; EC50 (XTT viability of infected cells, Fig. 1) [2]: 10 to 25 mg/L"
O=c1c(O)c(-c2ccc(O)cc2)oc2cc(O)cc(O)c12 [kaempferol],> 100,,,,
O=c1c(O)c(-c2ccc(O)c(O)c2)oc2cc(O)cc(O)c12 [quercetin hydrate],> 100,,,,
O=C(O)c1cc(O)c(O)c(O)c1 [gallic acid],22.1 ± 0.6,protective effects,significant inhibition,decreased in a dose-dependent manner,"reduction of viral production (plaque assay) ([1]; 2.5 μg/mL): approximately 50%; EC50 ([1]; Influenza A virus, H1N1, 72 h, read-out: Plaque inhibition (EC50)): 2.6 ± 0.07 mg/L; EC50 [5]: 50.8 µM; CC50 [6]: 770 µM"
